Data on 25 molecules can be found in ChEMBL document CHEMBL1131423, “N-(2-Benzoylphenyl)-L-tyrosine PPARgamma agonists. 2. Structure-activity relationship and optimization of the phenyl alkyl ether moiety” (J Med Chem, 1998).

The source made the active and inactive calls. The rule behind the calls is not given here. Some results are limits rather than exact numbers.

The target in experiment [1] is T1, Peroxisome proliferator-activated receptor alpha (Homo sapiens, UniProt Q07869).
T1 sequence (Q07869 whole entry): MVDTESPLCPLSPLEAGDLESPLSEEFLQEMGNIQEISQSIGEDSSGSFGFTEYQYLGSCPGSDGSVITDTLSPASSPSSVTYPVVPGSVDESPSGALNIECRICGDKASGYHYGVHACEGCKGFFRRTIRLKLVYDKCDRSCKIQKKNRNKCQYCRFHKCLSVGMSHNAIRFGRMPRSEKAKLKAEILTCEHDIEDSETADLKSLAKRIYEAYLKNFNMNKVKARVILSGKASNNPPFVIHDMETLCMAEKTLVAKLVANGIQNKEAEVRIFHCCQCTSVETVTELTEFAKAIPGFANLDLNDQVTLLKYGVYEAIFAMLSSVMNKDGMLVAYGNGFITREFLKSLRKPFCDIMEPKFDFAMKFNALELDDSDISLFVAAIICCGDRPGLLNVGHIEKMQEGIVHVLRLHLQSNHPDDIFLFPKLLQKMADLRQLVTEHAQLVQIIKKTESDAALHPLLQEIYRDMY
Kind of experiment: Tested in vitro for inhibiting the 50% binding of Peroxisome proliferator activated receptor alpha.

For experiment [2], the target named is T1, Peroxisome proliferator-activated receptor alpha. Put plainly: In vitro transactivation of Peroxisome proliferator activated receptor alpha. It is filed as functional.
The target in experiment [3] is T2, Peroxisome proliferator-activated receptor gamma (Homo sapiens) (UniProt P37231).
T2 sequence (whole entry): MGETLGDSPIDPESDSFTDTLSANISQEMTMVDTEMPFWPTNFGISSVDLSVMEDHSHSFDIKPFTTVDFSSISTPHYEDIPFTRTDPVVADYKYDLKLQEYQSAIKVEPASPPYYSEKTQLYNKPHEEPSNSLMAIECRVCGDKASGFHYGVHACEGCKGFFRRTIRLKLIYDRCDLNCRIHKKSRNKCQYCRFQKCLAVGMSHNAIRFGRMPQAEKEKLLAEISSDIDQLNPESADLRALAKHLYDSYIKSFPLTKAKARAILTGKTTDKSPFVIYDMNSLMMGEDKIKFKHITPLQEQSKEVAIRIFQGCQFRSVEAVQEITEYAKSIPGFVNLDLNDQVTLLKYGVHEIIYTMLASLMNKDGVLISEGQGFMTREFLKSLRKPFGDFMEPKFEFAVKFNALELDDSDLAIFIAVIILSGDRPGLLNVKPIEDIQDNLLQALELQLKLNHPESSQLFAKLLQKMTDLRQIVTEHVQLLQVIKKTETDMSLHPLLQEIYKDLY
Kind of experiment: Inhibition of Peroxisome proliferator activated receptor gamma. The method in brief:
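Competitive radioligand binding to PPARγ with [3H]BRL 49653 as the radioligand. […] It is converted to an apparent Ki by Ki = IC50/(1 + [L]/Kd), and results are given as pKi.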

As a reminder, the Ki is a dissociation constant, usually derived from enzyme kinetics or from competition with a known ligand. Higher therefore signals lower affinity. Usually EC50 stands for the concentration needed to bring the measured effect to its halfway point. In experiment [1], `Cc1[nH]c(-c2ccccc2)nc1CCOc1ccc(C[C@H](Nc2ccccc2C(=O)c2ccccc2)C(=O)O)cc1` gave a Ki of more than 3020 nM. The molecule further had an EC50 in experiment [2] of more than 10000 nM.
As to `CN(CCOc1ccc(C[C@H](Nc2ccccc2C(=O)c2ccccc2)C(=O)O)cc1)Cc1cccs1`, the “Log Ki” value in experiment [3] was “inactive”.
As to `COc1ccc(COc2ccc(C[C@H](Nc3ccccc3C(=O)c3ccccc3)C(=O)O)cc2)cc1OC`, the “Log Ki” value in experiment [3] is “inactive”.
The same measure, in the same setting: the value for `C/C(=C\c1ccccc1)COc1ccc(C[C@H](Nc2ccccc2C(=O)c2ccccc2)C(=O)O)cc1` was “inactive”.
Consider `Cc1cc(-c2nc(CCOc3ccc(C[C@H](Nc4ccccc4C(=O)c4ccccc4)C(=O)O)cc3)c(C)s2)no1`, for which, in experiment [1], the affinity, expressed as Ki, was 178 nM. The molecule also had an EC50 in experiment [2] of 1820 nM.
The like results for `Cc1sc(N2CCN(C(=O)OC(C)(C)C)CC2)nc1CCOc1ccc(C[C@H](Nc2ccccc2C(=O)c2ccccc2)C(=O)O)cc1` were, in that order, more than 3020 nM and more than 10000 nM.
The like results for `Cc1sc(NCCCN(C)C)nc1CCOc1ccc(C[C@H](Nc2ccccc2C(=O)c2ccccc2)C(=O)O)cc1` were, in that order, more than 3020 nM and more than 10000 nM.
The like results for `Cc1sc(N(C)C)nc1CCOc1ccc(C[C@H](Nc2ccccc2C(=O)c2ccccc2)C(=O)O)cc1` were, in that order, more than 3020 nM and more than 10000 nM.
For `COc1ccc(-c2nc(CCOc3ccc(C[C@H](Nc4ccccc4C(=O)c4ccccc4)C(=O)O)cc3)c(C)o2)cc1`, in experiment [1], the Ki was 107 nM. Further, in experiment [2], a half-maximal effect (EC50) was put at 389 nM.
Take `O=C(c1ccccc1)c1ccccc1N[C@@H](Cc1ccc(O)cc1)C(=O)O`: the “Log Ki” value in experiment [3] is “inactive”.
Turning to `COc1cc(OC)c(OC)cc1COc1ccc(C[C@H](Nc2ccccc2C(=O)c2ccccc2)C(=O)O)cc1`, the “Log Ki” value in experiment [3] was “inactive”.
As to `Cc1nc(COc2ccc(C[C@H](Nc3ccccc3C(=O)c3ccccc3)C(=O)O)cc2)n2nc(Cl)ccc12`, the “Log Ki” value in experiment [3] is “inactive”.
Molecule `Cc1sc(-c2ccncc2)nc1CCOc1ccc(C[C@H](Nc2ccccc2C(=O)c2ccccc2)C(=O)O)cc1` showed a Ki in experiment [1] of more than 3020 nM. The EC50 in experiment [2] was more than 10000 nM.
The corresponding values for `Cc1oc(N2CCCCC2)nc1CCOc1ccc(C[C@H](Nc2ccccc2C(=O)c2ccccc2)C(=O)O)cc1` are more than 3020 nM and more than 10000 nM.
Consider `COc1ccc(COc2ccc(C[C@H](Nc3ccccc3C(=O)c3ccccc3)C(=O)O)cc2)nc1OC`, for which, in experiment [3], the “Log Ki” value was “inactive”.
In turn, `Cc1cc(CCOc2ccc(C[C@H](Nc3ccccc3C(=O)c3ccccc3)C(=O)O)cc2)nn1-c1ccccc1` gave a Ki in experiment [1] of 407 nM. The concentration giving a half-maximal response (EC50) in experiment [2] was more than 10000 nM.
As for `Cc1ccc2cc(COc3ccc(C[C@H](Nc4ccccc4C(=O)c4ccccc4)C(=O)O)cc3)ccc2n1`, in experiment [3], the “Log Ki” value is “inactive”.
The same measure, in the same setting: the value for `Cc1cc(C)c(C)c(COc2ccc(C[C@H](Nc3ccccc3C(=O)c3ccccc3)C(=O)O)cc2)c1C` was “inactive”; that for `COc1ccc(COc2ccc(C[C@H](Nc3ccccc3C(=O)c3ccccc3)C(=O)O)cc2)cc1Br` was “inactive”.
The same measure, in the same setting: the value for `O=C(c1ccccc1)c1ccccc1N[C@@H](Cc1ccc(OCC2COC(C3CCCCC3)O2)cc1)C(=O)O` (stereo partly drawn) was “inactive”; that for `Cc1ccc[n+]2c1=NC(C)C=2COc1ccc(C[C@H](Nc2ccccc2C(=O)c2ccccc2)C(=O)O)cc1` (stereo partly drawn) was “inactive”.
For the molecule `Cc1oc(-c2ccc(F)cc2)nc1CCOc1ccc(C[C@H](Nc2ccccc2C(=O)c2ccccc2)C(=O)O)cc1`, the inhibition constant (Ki) in experiment [1] is 56.2 nM. In experiment [2], this molecule showed an EC50 of 257 nM.
The like results for `Cc1ccsc1-c1nc(CCOc2ccc(C[C@H](Nc3ccccc3C(=O)c3ccccc3)C(=O)O)cc2)c(C)o1` were, in that order, 468 nM and 2750 nM.
In the case of `Cc1ccc(-c2nc(CCOc3ccc(C[C@H](Nc4ccccc4C(=O)c4ccccc4)C(=O)O)cc3)c(C)o2)s1`, the Ki in experiment [1] was 45.7 nM. Besides, the response in experiment [2] was half-maximal at 575 nM (EC50).
The corresponding values for `COCn1c(-c2ccccc2)nc(C)c1CCOc1ccc(C[C@H](Nc2ccccc2C(=O)c2ccccc2)C(=O)O)cc1` are more than 3020 nM and more than 10000 nM.
